Compounds with a hit are over-represented: about 3.4% of the library has one in this group of screens.
DUSP1 inh – blocks human MKP-1 phosphatase activity; P28562; recombinant MKP-1, OMFP hydrolysis fluorescence; inhibition, %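 (compounds tested at a single concentration somewhere between 10 and 100 µM)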; 0.15% of 65,000 active;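 active = inhibition above about 50%, limit read from the data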;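 also: 0% = DMSO max control wells and 100% = wells with enzyme stopped by NaOH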
Hsp90 inh – displaces geldanamycin probe from tumor Hsp90; P07900; NCI-N417 lysate Hsp90, Cy3B-geldanamycin FP displacement; inhibition, % at 30 µM; 0.35% of 64,000 active; AID 429;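 active = inhibition above 50%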;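 also: 0% = tracer plus lysate wells and 100% = tracer alone without lysate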
SF-1 act – activators of human nuclear receptor SF-1. activation, % at 10 µM. CHO-K1 Gal4-SF-1 LBD luciferase reporter; % increase over DMSO SF-1-specific signal. 1.9% of 65,000 active. Q13285;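 active = activation above the mean activation of all tested compounds plus 3 SD, cut at about 50% in these data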
Target sequence (Q13285 whole entry, looked up, the tested form may be a part): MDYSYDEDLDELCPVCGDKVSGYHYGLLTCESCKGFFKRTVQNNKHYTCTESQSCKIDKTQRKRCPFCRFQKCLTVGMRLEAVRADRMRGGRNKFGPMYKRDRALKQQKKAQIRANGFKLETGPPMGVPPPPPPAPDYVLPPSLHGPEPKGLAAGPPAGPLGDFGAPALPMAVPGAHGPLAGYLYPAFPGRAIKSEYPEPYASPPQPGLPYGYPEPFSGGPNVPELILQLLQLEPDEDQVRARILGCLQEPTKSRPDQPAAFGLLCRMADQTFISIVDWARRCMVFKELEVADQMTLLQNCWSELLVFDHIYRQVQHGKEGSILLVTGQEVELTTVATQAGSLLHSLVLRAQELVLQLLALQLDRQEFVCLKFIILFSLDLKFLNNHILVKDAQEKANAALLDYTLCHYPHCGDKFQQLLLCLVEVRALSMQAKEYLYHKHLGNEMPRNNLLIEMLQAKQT
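Assay system – CHO-K1 cells with Gal4–hSF-1 LBD chimera plus Gal4-driven luciferase · Quantity – 4,000 cells per well · Times – compound added 1 h post-seeding, 20 h exposure at 37 °C, 5% CO2 · Measured by – luciferase light emission · Benchmarks – DMSO and mock-transfected background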
JNK3 blocker – JNK3 (human) kinase inhibition; P53779; 0.61% of 60,000 active; purified JNK3 kinase activity, HTS; inhibition, % at 8 µM; in the data active = inhibition above about 17%;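 also: 0% = DMSO and 100% = reference inhibitor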
Cdc25B block – inhibitors of human Cdc25B phosphatase | recombinant Cdc25B, OMFP fluorescence Ex485/Em525 | inhibition, %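 (compounds tested at 10 µM final in the well)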 | 0.1% of 65,000 active | AID 368; in the data active = inhibition above about 50%
RORa activator – RORA (human) activation | CHO-K1 Gal4-RORA LBD luciferase reporter, luminescence; percent increase over mock-subtracted basal signal | AID 560 | activation, % at 10 µM | 1.5% of 65,000 active;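 active = activation above the mean of all tested compounds plus 3 SD, cut at about 49% in these data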;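 also: 0% = DMSO-treated RORA cells and 100% = added signal equal to DMSO minus mock-transfected cells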
* hit, by the source's call; · = no result shown.

SMILES	DUSP1 inh	Hsp90 inh	SF-1 act	JNK3 blocker	Cdc25B block	RORa activator
O=C(CCCC(=O)N1CCc2ccccc21)N1CCc2ccccc21	3	-7	-6	-3	3	-3
O=C(CSc1nnc(-c2ccco2)n1Cc1ccccc1)c1ccc(F)cc1	19	-1	36	3	-6	12
N#Cc1c(NC(=O)c2cc(C3CC3)on2)sc2c1CCC2	3	-7	80*	-6	1	26
CCn1cc(C(=O)N2CCCC2)c(=O)c2cc(S(=O)(=O)N3CCOCC3)ccc21	0	-3	0	-1	-13	16
COc1ccc(-c2csc(N(CCCN(C)C)C(=O)c3cccs3)n2)cc1	4	-1	2	11	-15	-1
Cc1cc(C)c2c(CC(=O)Nc3nccs3)coc2c1	12	-4	-6	3	-5	-12
c1ccc(-c2cc(N3CCCCCC3)n[nH]2)cc1	2	-6	42	-10	-13	70*
CC(=O)OCCNc1cc(N2CCN(C)CC2)c2noc3c2c1C(=O)c1ccccc1-3	-5	35	-6	-20	-6	14
O=C(N=C1SCC(=O)N1c1ccccc1Cl)c1ccco1	4	-9	55*	3	-8	62*
COc1cccc(-c2nnc(SCC(=O)OC(C)C)n2Cc2ccco2)c1	-8	-2	-15	0	6	-6
Nc1cc(N)nc(SCc2ccccc2)n1	-1	-4	54*	-5	-1	21
CCN(CC)c1ccc(-c2nc3cnccc3n2C)cc1	18	-3	37	-10	4	67*
Clc1ccc2[nH]c3c(c2c1)CCc1cn[nH]c1-3	23	3	16	85*	8	33
CCCSc1nnc(NC(=O)Nc2ccccc2)s1	-16	0	53*	1	15	37
COC(=O)c1c(C)[nH]c(C)c1C(=O)c1ccccc1Cc1ccccc1	·	-2	·	·	·	·
O=C(Nc1ccc(N2CCOCC2)cc1)C1CC1	-4	2	-3	2	1	5
O=c1cc(-c2ccccc2)[nH]c2nc3ccccc3n12	8	-4	3	19*	3	7
CC12CC(NC(=O)N1c1cccc(C(=O)N3CCN(c4ccccn4)CC3)c1)c1ccccc1O2 (configuration not stated)	-9	-1	-4	·	-2	-12
COc1cc(CC(=O)Nc2ncc(C)s2)cc(OC)c1OC	-2	2	-11	42*	-7	7
Nc1nc(CSc2n[nH]c(-c3ccccc3)n2)nc(Nc2ccccc2)n1	-7	-1	34	6	2	72*
Cc1csc2nc(CNC(=O)c3cccc(C(F)(F)F)c3)cn12	-1	-4	2	4	-1	-4
Cn1c(=O)c(C(=O)CSc2nncs2)c(N)n(Cc2ccccc2)c1=O	0	-1	14	-1	-2	-23
CC(N)C1CCC(C(=O)Nc2ccncc2)CC1 (configuration not stated)	·	2	·	·	·	·
Cc1cc(C)c2nc(Nc3nc(C)cc(=O)[nH]3)nc(C)c2c1	39	-3	-15	3	6	-27
COc1ccc(-c2cn3c(C)c(C(=O)Nc4cc(NC(C)=O)ccc4OC)sc3n2)cc1	23	-3	16	3	-3	23
SMILES	DUSP1 inh	Hsp90 inh	SF-1 act	JNK3 blocker	Cdc25B block	RORa activator
C=CCn1c(C)cc(C(=O)COc2nncc3ccccc23)c1C	13	·	39	·	-1	80*
N#Cc1cccc(Cn2nnc(-c3ccccc3)n2)c1	0	-3	19	3	-12	1
c1csc(CSc2nnc3sc4ccccc4n23)c1	3	-5	40	-1	8	51*
Cc1ccc(-c2nc(C3CCN(S(C)(=O)=O)CC3)no2)cc1	-6	0	11	3	-2	8
O=c1oc2c3c4c(cc2cc1-c1nc2ccccc2[nH]1)CCCN4CCC3	1	-98	44	-3	3	52*
COc1ccc(-c2noc(CN3CCOCC3)n2)cc1OC	1	-3	18	4	-4	7
CC(C)(C)NC(=O)Nc1ccc2nccnc2c1	0	-5	49	8	4	90*
O=c1c2nnn(Cc3ccccc3)c2ncn1C/C=C/c1ccccc1	5	-3	2	0	0	6
Cc1cccc(-n2c(CNC(=O)c3ccccc3)nnc2SCC(=O)Nc2nccs2)c1	8	-2	-5	5	7	7
COc1ccc(-c2csc(N3CCOCC3)n2)cc1OC	-15	-4	10	-5	-10	61*
COCCCN(C(C)=O)c1nc(-c2ccc(OC)cc2)cs1	-10	-5	98*	7	-4	84*
Cc1c(C(=O)NCc2ccco2)sc2nc(-c3ccccc3)cn12	10	0	52*	2	-6	87*
Cc1ccc(/C=c2\sc3nc(-c4ccco4)nn3c2=O)o1	9	-4	-2	-6	20	13
CCOc1ccc(-c2[nH]nc3c2C(c2ccc4c(c2)OCO4)C(C#N)=C(N)O3)cc1OC (configuration not stated)	24	-4	29	0	9	-20
Cn1c(C(C#N)C(=O)c2ccco2)nc2ccccc21 (configuration not stated)	-18	-5	59*	-5	3	67*
COc1ccc2c(c1OC)C(=O)N(c1ccccn1)C2	-14	-4	69*	-3	-8	52*
COc1ccc2nc(/N=C(\N)NC(=O)C(C)(C)C)nc(C)c2c1	1	-2	34	-6	5	12
COC(=O)C1C(=O)c2c([nH]c(C(=O)OC3CCCCC3)c2C)CC1C (configuration not stated)	-14	0	21	2	3	77*
COc1ccc(C(C)=O)cc1COC(=O)c1cccc(N(C)C)c1	16	0	-12	16	-12	6
COc1ccc2oc(C(=O)C3CC3)c(N)c2c1	24	1	74*	-11	-14	68*
COc1ccc(-n2ncc3c(NCc4ccccn4)ncnc32)cc1	2	-1	56*	-4	-3	36
Brc1ccc([C@H]2CN3CCSC3=N2)cc1	·	3	·	·	·	·
Cc1ccc(-n2nc(C)c3cc(C(=O)O)sc32)cc1	-2	-6	2	5	2	-9
O=C(c1ccco1)N1CCN(c2nc3ccsc3c(=O)s2)CC1	41	-4	18	-3	3	8
C/C(N)=C(/C#N)C(=O)CSc1nc2ccc(C)cc2[nH]1	4	-2	77*	1	-15	26
COC(=O)c1ccccc1NC(=O)COC(=O)CSCC(=O)N1CCOCC1	-2	0	-4	19*	-6	0
